Legend:
MS2 coat protein [1] = test: apparent Kd, MS2 coat protein; higher = weaker binding; RNA-MaP array; theophylline 2 mM where present
Summary of the method: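 The titrant was SNAP-549-labelled MS2 coat protein, run from 0.7 or 1.5 nM in doubling steps to 3 µM. It was applied to designs transcribed by stalled E. coli RNA polymerase on Illumina sequencing-chip clusters, without ligand first and then with constant ligand, in 100 mM Tris-HCl pH 7.5, 80 mM KCl, 4 mM MgCl2, BSA, DTT, yeast tRNA and Tween-20. The apparent Kd is the median of filtered per-cluster binding-curve fits, with green signal normalised to red-channel RNA signal and control-cluster median Fmax.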

MS2 coat protein [2] = test: apparent Kd, MS2 coat protein; higher = weaker binding; RNA-MaP array
Summary of the method: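 In Tris-HCl pH 7.5 buffer with KCl, MgCl2, BSA, DTT, tRNA and Tween20, with or without input ligand, fluorescently labeled MS2 coat protein at 1.5 nM to 3 μM was incubated at room temperature with designed RNAs. The RNAs had been transcribed on an Illumina sequencing chip from sequenced DNA templates, and incubation ran 0.8–1.5 h at the lowest to 10–20 min at the highest concentrations. Apparent Kd is the median of binding-curve fits for individual clusters. Designs measured on fewer than 10 clusters were excluded.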

[3] = designed as: OFF switch for theophylline, no ligand
[4] = ligand present: theophylline, designed as: OFF switch for theophylline
[5] = designed as: ON switch for theophylline, no ligand
[6] = ligand present: theophylline, designed as: ON switch for theophylline
[7] = designed as: OFF switch for flavin mononucleotide, no ligand
[8] = ligand present: flavin mononucleotide, designed as: OFF switch for flavin mononucleotide
[9] = designed as: ON switch for flavin mononucleotide, no ligand
[10] = ligand present: flavin mononucleotide, designed as: ON switch for flavin mononucleotide

Sequence	apparent Kd (MS2 coat protein [1]; [3]) [nM]	apparent Kd (MS2 coat protein [1]; [4]) [nM]	also measured
GCUUGGGUGGCCCAGCCCUGGCAGGGCGAUACCAGCACGGUAACGUGCCCUUGGCAGCGCACAUGAGGAUCACCCAUGUGGUGCG	127	266	–
AGACAUGAGGAUCACCCAUGUAGCACGGAUACCAGAUCCAGAUUUAUCCCUUGGCAGCUGUGGUACAGCGUUGCAACGCUCCUAG	18.8	29.4	–
ACAUGAGGAUCACCCAUGUCUGCCACUGAUACCAGCGGAAGAAAACGCCCUUGGCAGCAGAACAUGAGGAUCACCCAUGUAGGCU	–	–	apparent Kd (MS2 coat protein [1]; [5]): 274 nM
AUAUGAUCAUGUGAUACCAGAAAUGGUAGUCUUCACUGGAUUACAUGAGGAUCACCCAUGUUCCCUUGGCAGCAUAUGAUCAUAU	43.6	259	–
GCACCAGGUACGGAUACCAGAGCAAGCCAAAUGAGUGAACAUGAGGAUCACCCAUGUUUGCUCCCUUGGCAGCCGUACCUGGUGC	9.34	45.2	–
AGACAUGAGGAUCACCCAUGUAGCAUGGAUACCAGAUGUAGAUUUGUCCCUUGGCAGCUGUGGUAAAGUGAUGCAUUGCUCCUAG	45.2	45.2	–
CAUACUUGAUCCUAUGAGCCUAUUUGUGAUACCAGCAUCUAAAUUUGCCCUUGGCAGCACUAACAUGAGGAUCACCCAUGUUAUA	34.9	71.8	–
UCUUGGUCCGCAAGGACCGUGAGUUGCGAUACCAGCACGGUAACGUGCCCUUGGCAGCGCACAUGAGGAUCACCCAUGUGGUGUU	281	318	–
AAAUAAAUCACAUGAGGAUCACCCAUGGAUACCAGGCCUGGAAACAGCCCUUGGCAGCCACAUGAGGAUCACCCAUGUGCUAAUA	213	219	–
ACGAACUGUAGUGAUACCAGACACACAUGAGGAUCACCCAUGUUGUUAGCAUGGUGAAUAGUCCCUUGGCAGCACAGUUAGUUCG	98.6	217	–
AAACGUUGCUCAGAUACCAGACAUGAGGAUCACCCAUGUACCGAGGUACCCGAAAGGAAUGUCCCUUGGCAGCUGAGCAACGAAA	11	123	–
CUAGGAAACUAGUAAGGGUGGUAUUGAGAUACCAGUACAGAAAUGUACCCUUGGCAGCUCACUGCAACAUGAGGAUCACCCAUGU	24.1	55.9	–
ACGAUAGGACAUGAGGAUCACCCAUGUGAUACCAGCCUGGAAACAGGCCCUUGGCAGCACAAAUACUCCAGAAACCUAUCGAAUA	281	226	–
AUAGUCUAGAGUGAUACCAGACAACAUGAGGAUCACCCAUGUAGCAUAUGGUUAUCAUGAGUCCCUUGGCAGCACGCAUGUAUAG	12.3	55.8	–
CUGCCAUGCAGAGAUACCAGUGCGCUCAGCACAUGAGGAUCACCCAUGUUGGCUGCCGAUCACCCUUGGCAGCUCUGCAUGGCAG	–	–	apparent Kd (MS2 coat protein [1]; [5]): 10.8 nM; apparent Kd (MS2 coat protein [1]; [6]): 7.62 nM
ACACAUGAGGAUCACCCAUGUCCAAUAGAUACCAGUGAUACGGUGCACCCUUGGCAGCUGUUACUGAGUGAUGGUUCCCUCGGAA	–	–	apparent Kd (MS2 coat protein [1]; [5]): 67.6 nM; apparent Kd (MS2 coat protein [1]; [6]): 97.1 nM
GGGUAUGAUCCGGAUACCAGCGAACAUGAGGAUCACCCAUGUGACCUAAGAUAGGCUCUACGCCCUUGGCAGCCGCGAUCGCGUU	–	–	apparent Kd (MS2 coat protein [1]; [5]): 24.8 nM; apparent Kd (MS2 coat protein [1]; [6]): 16.1 nM
UGACAUUGCUCAGAUACCAGACAUGAGGAUCACCCAUGUGCCAAACGUACAAUAAUAAAUGUCCCUUGGCAGCUGAGCAAUGUCU	11.3	101	–
AUAAGUAAUGUCUCGUGUAUUAUUACAGAUACCAGACUAUCCUAUGUCCCUUGGCAGCUGGAUUACAUGAGGAUCACCCAUGUUG	23.2	27.5	–
AUGUCGUUGAAUAUAGCGGCUUGGUGUGAUACCAGAAUGAUCAAAUUCCCUUGGCAGCAUUACAUGAGGAUCACCCAUGUUUAGG	–	–	apparent Kd (MS2 coat protein [1]; [5]): 23.7 nM; apparent Kd (MS2 coat protein [1]; [6]): 22.9 nM
ACGACGCAUAGUGAUACCAGUAGAACAUGAGGAUCACCCAUGUCUGUGACGCACAAAUUCUGCCCUUGGCAGCACUAUGCGUCAG	–	–	apparent Kd (MS2 coat protein [1]; [5]): 11.4 nM; apparent Kd (MS2 coat protein [1]; [6]): 33.3 nM
UUAGAUAUGACGGAUACCAGCGUGUUGUAGAACAUGAGGAUCACCCAUGUAGUGAUCGAGCGCCCUUGGCAGCUGGUAUGUUUGG	–	–	apparent Kd (MS2 coat protein [1]; [5]): 179 nM; apparent Kd (MS2 coat protein [1]; [6]): 482 nM
UCACAUGAGGAUCACCCAUGUACAGGCGAUACCAGCCGUACAUUGGGCCCUUGGCAGCGCAUCGAGACCUUUAUAAGCACCUCGG	–	–	apparent Kd (MS2 coat protein [1]; [5]): 49.9 nM; apparent Kd (MS2 coat protein [1]; [6]): 298 nM
AGACAUGAGGAUCACCCAUGUAGUAUGGAUACCAGAUCCAGAUUUAUCCCUUGGCAGCUGUGGUACAGCGAUGGAUUGCUCCUAG	38	39.8	–
GCAAUACAUGAGGAUCACCCAUGUGCAGAUACCAGAGGUGCGUGCCUCCCUUGGCAGCUGCGACGCUCUGGAAGCUUGUGUGUCU	19.4	25.2	–
AUAAGUAUGUUUUCGUGUUUUAUUACAGAUACCAGACUAUACGUUGUCCCUUGGCAGCUGGAUUACAUGAGGAUCACCCAUGUUG	23.1	53	–

Sequence	apparent Kd (MS2 coat protein [1]; [3]) [nM]	apparent Kd (MS2 coat protein [1]; [4]) [nM]	also measured
AGAAUACAUGUUUUAAUACGGUUUACUGAUACCAGUGUAUCUAUUCACCCUUGGCAGCAGAGACAUGAGGAUCACCCAUGUAUUA	38.8	55.2	–
GGCCUUGCGGGCGCCCGCAAGGCCGCGGAUACCAGCGAGGUCCAUCGCCCUUGGCAGCCGAACAUGAGGAUCACCCAUGUCGGUU	–	–	apparent Kd (MS2 coat protein [1]; [5]): 11 nM; apparent Kd (MS2 coat protein [1]; [6]): 13.4 nM
UUUUUCGCGGGUGAUACCAGCAAAGCUGUACUGGUCUGGUACAUGAGGAUCACCCAUGUUUGCCCUUGGCAGCGCUCGGGAGAAG	29.5	71.9	–
AGAUGCCACUGUGGAUAGCACGAUGCCGAUACCAGCUAGGAAACUAGCCCUUGGCAGCGGUACAUGAGGAUCACCCAUGUAUCCU	–	75	–
AUUUAUAGUUGUGAUACCAGACUUACAUGAGGAUCACCCAUGUUACUUAAAUGUUUUGAUGUCCCUUGGCAGCACUGUUUUUUUA	16.6	–	–
ACUUCAUGAGGUGAUACCAGCCAAUGACAUGAGGACAUGAGGAUCACCCAUGUUUAUGUAGGCCCUUGGCAGCAUUGUAACAUGA	–	–	apparent Kd (MS2 coat protein [1]; [5]): 59.4 nM; apparent Kd (MS2 coat protein [1]; [6]): 52.3 nM
ACUAGUUGUGCAGAUACCAGACAUGAGGAUCACCCAUGUUUGGGAUGUUCGCAUCUUCCUGUCCCUUGGCAGCUGUACAUCUAGA	82.5	44.6	–
ACAUGAGGAUCACCCAUGUUCCUCGCCGAUACCAGUGAAGAAGAACGCCCUUGGCAGCGGAAAGAAUAUUUUGGAGAUGAGGUAU	164	189	–
AUCGUACCUAAUGAUACCAGCAAGUGAUCAUAACAUGAGGAUCACCCAUGUAAUCAGUGAUGCCCUUGGCAGCAUAAUCGUUACA	–	–	apparent Kd (MS2 coat protein [1]; [5]): 163 nM; apparent Kd (MS2 coat protein [1]; [6]): 127 nM
AUAUGAUCAUGGGAUACCAGAAAUGGUAUUCCUUUAUUUCUUACAUGAGGAUCACCCAUGUUCCCUUGGCAGCUUAUGAUCAUAU	75	282	–
CGUGUGCGUUCUGAUACCAGAGACAUGAGGAUCACCCAUGUCCGAUCGUCCUGCCUCAGACUCCCUUGGCAGCAGGUUUUGUGCU	45.7	60.9	–
AAUAAGAGCUCGGAUACCAGCGAAAACAGGCACAUGAGGAUCACCCAUGUUAACGCACUGCGCCCUUGGCAGCCGCACGUGUGUC	–	–	apparent Kd (MS2 coat protein [2]; [5]): 25.1 nM; apparent Kd (MS2 coat protein [2]; [6]): 12 nM
GGAAUGUGAGGAUAUAGGUGACCAAUACAAAACACAAAGAUCUAGAAGGCACAUGAGGAUCACCCAUGUAUACG	–	–	apparent Kd (MS2 coat protein [2]; [7]): 19.9 nM; apparent Kd (MS2 coat protein [2]; [8]): 17.9 nM
GAUGUCAAACAGAAGGAAGACUUGUACAAGGACUUAGGAUAUGUACAUGAGGAUCACCCAUGUGACUAAUGCGGGCCAUAUGAC	–	–	apparent Kd (MS2 coat protein [2]; [7]): 15.1 nM; apparent Kd (MS2 coat protein [2]; [8]): 16.9 nM
ACUAGCAUAGGAUAUCACCACAGGUACAUGAGGAUCACCCAUGUGAGACUAGCUAGCUGCUGAGAAGGAUGAAAGG	–	–	apparent Kd (MS2 coat protein [2]; [7]): 27.9 nM; apparent Kd (MS2 coat protein [2]; [8]): 23.6 nM
GCACCUAGGUCAGGAUAUCAAAAUGUCAUACAUGAGGAUCACCCAUGUGUCGUUAAGUAACACUGUGAGAAGGGACAACUUGAA	–	–	apparent Kd (MS2 coat protein [2]; [7]): 10.3 nM; apparent Kd (MS2 coat protein [2]; [8]): 8.82 nM
AAGGACAUGAGGAUCACCCAUGUAGAGGAGCGAGGACCGGUACGGCCGCCACUCGGUGACAUUCGAUAAUGCCGAAUAAGACAUC	–	–	apparent Kd (MS2 coat protein [2]; designed as: ON switch for tryptophan, no ligand): 23.6 nM; apparent Kd (MS2 coat protein [2]; ligand present: tryptophan, designed as: ON switch for tryptophan): 22.6 nM
CCAAACACUGGAGGAUAUGCAAGAACAUGAGGAUCACCCAUGUAGUAACGAUAAAGAAAACAAGCGCAGAAGGCCACAUCUCUA	–	–	apparent Kd (MS2 coat protein [2]; [9]): 14.2 nM; apparent Kd (MS2 coat protein [2]; [10]): 6.49 nM
CGAAACAUGAGGAUCACCCAUGUGUAGAUCCUGCAAGCAUAUAGAAGGUCGUCACUCCGUCACGCGAAGGAUAUAUUAAGUGCC	–	–	apparent Kd (MS2 coat protein [2]; [7]): 210 nM; apparent Kd (MS2 coat protein [2]; [8]): 168 nM
CAGACGUAGAUUACAUGAGGAUCACCCAUGUCAUACCAGAUCAGAAGGGUUCUAGAGCGUACUCAACAGGAUAUGAUAAGUCCC	–	–	apparent Kd (MS2 coat protein [2]; [9]): 18.3 nM; apparent Kd (MS2 coat protein [2]; [10]): 16.5 nM
AUAUCCUCAACAGGAUAUACACGUGACUAAAUGGUAGAAGGGUUAGCAGACGACAUGAGGAUCACCCAUGUUUAGGAUAAAGCG	–	–	apparent Kd (MS2 coat protein [2]; [9]): 10.7 nM; apparent Kd (MS2 coat protein [2]; [10]): 9.66 nM
AAGCGACGUGACGCCUACAUGAGGAUCACCCAUGUAUGAAACAGAAGGUCCCGGAACCUUUACCGGAAGGAUAUGUAUCGUGCU	–	–	apparent Kd (MS2 coat protein [2]; [7]): 9.18 nM; apparent Kd (MS2 coat protein [2]; [8]): 7.78 nM
UAGAGCCAGUCGGCCGCCACUCUCCAUAUGUGAGCCUUUAAGUUCUACAUGAGGAUCACCCAUGUGAGGACCGGGACCGAAUCUA	–	–	apparent Kd (MS2 coat protein [2]; designed as: OFF switch for tryptophan, no ligand): 60.3 nM; apparent Kd (MS2 coat protein [2]; ligand present: tryptophan, designed as: OFF switch for tryptophan): 80.7 nM
UUUAAGAGAGGAUAUGUAGAAUAUAACAUGAGGAUCACCCAUGUACAGAGUGUUAAAGUCACAGAAGGCUCCAUGU	–	–	apparent Kd (MS2 coat protein [2]; [7]): 27.5 nM; apparent Kd (MS2 coat protein [2]; [8]): 20.6 nM
CUGAAAGUAGAGGAUAUGUGAAUAGCAGCGAUGACAGAAGGCUACACAUGAGGAUCACCCAUGUAAUCCCGUGC	–	–	apparent Kd (MS2 coat protein [2]; [7]): 20.4 nM; apparent Kd (MS2 coat protein [2]; [8]): 28.1 nM

— the EternaBench riboswitch data
